Measurements from ChEMBL document CHEMBL4257511, “Effect of N-1 arylation of monastrol on kinesin Eg5 inhibition in glioma cell lines” (Medchemcomm, 2018).
Calls of active or inactive are those of the source. No cut-off for these calls is given here.

Columns and labels:
U138-MG [1] = assay: Antiproliferative activity against human U138MG cells assessed as reduction in cell viability at 100 uM after 24 hrs by MTS assay relative to control; format: functional
How it was run: (§1)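 Glioma cells grown in DMEM with penicillin/streptomycin and FBS (15% or 5%, by line), 37 °C, 5% CO2; seeded and grown to semi-confluence, then exposed 24 h to 5, 10, 25, 50 and 100 μM. MTS reagent added for 2 h; absorbance at 490 nm. Viability expressed as percent of untreated control (100%); means ± SD of three independent experiments.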

C6 [2] = assay: Antiproliferative activity against rat C6 cells assessed as reduction in cell viability at 100 uM after 24 hrs by MTS assay relative to control; format: functional; how it was run: as §1
U138-MG [3] = assay: Antiproliferative activity against human U138MG cells after 24 hrs by MTS assay; format: functional, cell-based; how it was run: as §1
C6 [4] = assay: Antiproliferative activity against rat C6 cells after 24 hrs by MTS assay; format: functional, cell-based; conditions: C6, 24 h; how it was run: as §1
C6 [5] = assay: Cell cycle arrest in rat C6 cells assessed as accumulation at G2/M phase at 100 uM after 24 hrs by propidium iodide staining based flow cytometry; format: functional
How it was run: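 Cells grown to semi-confluence, treated 24 h (U138: 150 or 200 μM; C6: 50 or 100 μM), washed twice in PBS pH 7.4, harvested and resuspended at 10^6 cells/ml in Tris-HCl pH 7.6, 3.5 mM trisodium citrate, 0.1% NP40, 100 μg/mL RNase, 50 μg/mL PI. After 15 min, sub-G1, G0/G1, S and G2/M fractions read by flow cytometry.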

U138-MG [6] = assay: Induction of apoptosis in human U138MG cells at 200 uM after 48 hrs by Annexin V/propidium iodide staining based flow cytometry; format: functional, cell-based
How it was run: (§2)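 After 48 h exposure (U138: 150 or 200 μM; C6: 50 or 100 μM), cells washed twice in cold PBS pH 7.4 and counted. 10^5 cells stained with FITC-annexin V and PI in binding buffer, 15 min at room temperature in the dark, then read by two-colour flow cytometry. Early apoptotic annexin+/PI−, late apoptotic annexin+/PI+, necrotic annexin−/PI+.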

U138-MG [7] = assay: Induction of necrosis in human U138MG cells at 200 uM after 48 hrs by Annexin V/propidium iodide staining based flow cytometry; format: functional, cell-based; how it was run: as §2
C6 [8] = assay: Induction of apoptosis in rat C6 cells at 100 uM after 48 hrs by Annexin V/propidium iodide staining based flow cytometry; format: functional, cell-based; how it was run: as §2
[9] = target: T1, Kinesin family member 11 (Rattus norvegicus) (UniProt F1MAB8); assay: Inhibition of EG5 in rat C6 cells assessed as monopolar spindle formation at 100 uM after 24 hrs by Hoechst staining based immunofluorescence microscopic method; format: cell-based
T1 sequence (whole entry): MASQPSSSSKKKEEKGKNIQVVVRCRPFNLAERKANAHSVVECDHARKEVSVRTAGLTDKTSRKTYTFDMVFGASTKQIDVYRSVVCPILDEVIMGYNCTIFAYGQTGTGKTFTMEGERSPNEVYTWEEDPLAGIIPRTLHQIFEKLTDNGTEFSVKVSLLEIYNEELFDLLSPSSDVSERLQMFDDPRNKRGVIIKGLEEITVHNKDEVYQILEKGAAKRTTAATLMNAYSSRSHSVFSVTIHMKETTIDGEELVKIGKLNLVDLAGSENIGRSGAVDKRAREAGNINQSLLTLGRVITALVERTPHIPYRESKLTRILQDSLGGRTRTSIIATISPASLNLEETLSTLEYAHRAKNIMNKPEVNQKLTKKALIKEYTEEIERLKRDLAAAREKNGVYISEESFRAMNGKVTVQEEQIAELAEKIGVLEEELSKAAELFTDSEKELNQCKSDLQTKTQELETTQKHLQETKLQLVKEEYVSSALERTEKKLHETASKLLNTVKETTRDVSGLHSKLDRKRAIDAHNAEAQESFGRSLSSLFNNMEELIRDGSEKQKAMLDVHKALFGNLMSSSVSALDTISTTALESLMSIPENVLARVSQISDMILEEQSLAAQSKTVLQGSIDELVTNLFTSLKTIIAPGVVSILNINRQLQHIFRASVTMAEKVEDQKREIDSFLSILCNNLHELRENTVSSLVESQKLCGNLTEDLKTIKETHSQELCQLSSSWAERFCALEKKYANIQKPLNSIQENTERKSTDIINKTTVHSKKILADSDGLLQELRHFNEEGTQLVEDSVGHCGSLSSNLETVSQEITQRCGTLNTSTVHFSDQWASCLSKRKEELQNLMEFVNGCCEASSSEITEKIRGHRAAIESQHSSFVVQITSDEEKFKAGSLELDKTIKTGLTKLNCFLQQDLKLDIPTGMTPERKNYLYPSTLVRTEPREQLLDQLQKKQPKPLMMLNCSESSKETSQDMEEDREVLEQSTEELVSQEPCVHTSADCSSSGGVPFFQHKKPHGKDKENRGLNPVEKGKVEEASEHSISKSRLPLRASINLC
How it was run: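 Glioma cells allowed to adhere 48 h, then treated 24 h (U138: 150 or 200 μM; C6: 50 or 100 μM). Fixed cells probed with rabbit anti-α-tubulin for 90 min, then FITC goat anti-rabbit for 1 h, with Hoechst nuclear counterstain. Monopolar spindles scored by confocal microscopy at 600×.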

[10] = Toxicity in Caenorhabditis elegans N2 L1 larva assessed as mortality incubated for 30 mins on rotator and measured after 24 hrs; format: organism-based; conditions: in vivo
How it was run: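 Wild-type N2 worms kept on NGM plates seeded with E. coli OP50 at 20 °C and synchronized to L1 by bleaching. L1 larvae (2.500 worms per dose) exposed acutely to five doses from 6.25 to 200 mM, 20 °C, 30 min with constant rotation. Washed three times in M9, plated on OP50-seeded NGM, survivors counted at 24 h. LC50 derived from dose–response curves.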

[11] = target: T2, Kinesin-like protein KIF11 (Homo sapiens) (UniProt P52732); conditions: 200 uM
T2 sequence (whole entry): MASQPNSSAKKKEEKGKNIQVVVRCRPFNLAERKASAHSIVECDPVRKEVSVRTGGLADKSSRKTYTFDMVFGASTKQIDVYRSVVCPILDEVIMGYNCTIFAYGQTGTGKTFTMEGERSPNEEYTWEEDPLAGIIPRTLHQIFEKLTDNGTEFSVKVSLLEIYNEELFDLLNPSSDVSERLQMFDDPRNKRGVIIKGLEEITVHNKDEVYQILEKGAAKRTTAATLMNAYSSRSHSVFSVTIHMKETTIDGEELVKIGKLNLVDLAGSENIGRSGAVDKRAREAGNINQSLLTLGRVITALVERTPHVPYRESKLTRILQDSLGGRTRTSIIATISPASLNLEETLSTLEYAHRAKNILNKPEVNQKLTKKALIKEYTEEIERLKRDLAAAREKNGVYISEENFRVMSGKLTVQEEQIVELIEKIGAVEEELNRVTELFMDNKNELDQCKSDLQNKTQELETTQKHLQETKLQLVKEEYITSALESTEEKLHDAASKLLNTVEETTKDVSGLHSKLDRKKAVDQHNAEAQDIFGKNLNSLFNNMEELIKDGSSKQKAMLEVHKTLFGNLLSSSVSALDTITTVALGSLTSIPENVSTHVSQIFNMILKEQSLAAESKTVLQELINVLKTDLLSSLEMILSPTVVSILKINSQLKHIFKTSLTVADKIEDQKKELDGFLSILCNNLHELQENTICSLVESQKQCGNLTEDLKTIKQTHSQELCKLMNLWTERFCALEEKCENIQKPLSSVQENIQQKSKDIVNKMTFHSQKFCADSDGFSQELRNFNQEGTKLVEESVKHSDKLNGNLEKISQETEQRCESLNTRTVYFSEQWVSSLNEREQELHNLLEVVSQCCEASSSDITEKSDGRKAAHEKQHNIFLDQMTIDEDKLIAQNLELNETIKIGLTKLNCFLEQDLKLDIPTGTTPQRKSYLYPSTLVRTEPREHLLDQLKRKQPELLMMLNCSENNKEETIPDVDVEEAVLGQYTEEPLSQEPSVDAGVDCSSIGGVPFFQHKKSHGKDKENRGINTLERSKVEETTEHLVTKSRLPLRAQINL

C6 (Rattus norvegicus) = assay: Cell cycle arrest in rat C6 cells assessed as accumulation at G2/M phase at 100 uM after 24 hrs by propidium iodide staining based flow cytometry relative to control

Compound: CCOC(=O)C1=C(C)NC(=S)NC1c1cccc(O)c1 (configuration not stated) [MONASTROL]
- Activity (U138-MG [1]): 20.8%
- Activity (C6 [2]): Active
- IC50 (U138-MG [3]): > 0.2 mM
- IC50 (C6 [4]): > 0.2 mM
- Activity (C6 [5]): Active
- Activity (U138-MG [6]): Active
- Activity (U138-MG [7]): Active
- Activity (C6 [8]): Active
- inhibition [9]: Active
- LC50 at 24 h [10]: 80.1 mM
- inhibition [11]: Active
- Activity (C6 (Rattus norvegicus)): 27.4%
